Series [1] addresses Soluble guanylate cyclase (Homo sapiens) (UniProt Q02153+O75343+P33402+Q02108). Briefly: Activation of sGC in human hCMEC/D3 cells assessed as production of cGMP per million cells using [3H]-cGMP after 1 hr by liquid scintillation counting. The format is cell-based. The following applies: CMEC/D3. Put shortly: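 hCMEC/D3 cells (1×10^6, collagen-coated wells, supplemented EBM-2, 37°C, 5% CO2) switched to Hepes-Ca2+ buffer pH 7.4 with 1 mM IBMX. Exposed 1 h at 37°C to 0.1, 1, 5 or 10 μM; SNP 1 mM as reference NO donor. Ethanol-permeabilized, residue taken up in Tris-EDTA pH 8. cGMP quantified by [3H]-cGMP competitive radioimmunoassay with scintillation counting against a [3H]-cGMP titration curve; expressed as pmol/10^6 cells. Mean ± SEM, one-way ANOVA.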

Series [2] can be described thus: Cytotoxicity against human hCMEC/D3 cells up to 1 uM after 18 hrs by lactate dehydrogenase assay. The format is cell-based. The following applies: hcmec/d3, 18 h.
Series [3] can be described thus: Cytotoxicity against human hCMEC/D3 cells at 10 to 20 uM after 18 hrs by lactate dehydrogenase assay. In kind it is cell-based. The following applies: hcmec/d3, 18 h.
For series [4], the target named is T1, Amyloid-beta precursor protein (Homo sapiens, UniProt P05067). Briefly: Inhibition of Amyloid beta (1 to 40) (unknown origin) aggregation assessed as amount of fibrils formation at 100 uM after 2 hrs by thioflavin T based spectrofluorimetric method. Put shortly: (§1)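 Aβ40 pretreated in HFIP to remove preaggregates, then 30 μM peptide incubated 2 h at room temperature with inhibitor in PBS pH 7.4 (2% HFIP, 5% DMSO). ThT (3 μM, in 50 mM phosphate pH 6.0) fluorescence read at ex 450/em 486 nm. Inhibition = 100 − [(Fi−Fb)/F0×100]. IC50 from 5–7 concentrations in triplicate, ≥3 independent experiments, nonlinear regression; weaker compounds given as % inhibition ± SE at 100 μM.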
T1 sequence (P05067 whole entry): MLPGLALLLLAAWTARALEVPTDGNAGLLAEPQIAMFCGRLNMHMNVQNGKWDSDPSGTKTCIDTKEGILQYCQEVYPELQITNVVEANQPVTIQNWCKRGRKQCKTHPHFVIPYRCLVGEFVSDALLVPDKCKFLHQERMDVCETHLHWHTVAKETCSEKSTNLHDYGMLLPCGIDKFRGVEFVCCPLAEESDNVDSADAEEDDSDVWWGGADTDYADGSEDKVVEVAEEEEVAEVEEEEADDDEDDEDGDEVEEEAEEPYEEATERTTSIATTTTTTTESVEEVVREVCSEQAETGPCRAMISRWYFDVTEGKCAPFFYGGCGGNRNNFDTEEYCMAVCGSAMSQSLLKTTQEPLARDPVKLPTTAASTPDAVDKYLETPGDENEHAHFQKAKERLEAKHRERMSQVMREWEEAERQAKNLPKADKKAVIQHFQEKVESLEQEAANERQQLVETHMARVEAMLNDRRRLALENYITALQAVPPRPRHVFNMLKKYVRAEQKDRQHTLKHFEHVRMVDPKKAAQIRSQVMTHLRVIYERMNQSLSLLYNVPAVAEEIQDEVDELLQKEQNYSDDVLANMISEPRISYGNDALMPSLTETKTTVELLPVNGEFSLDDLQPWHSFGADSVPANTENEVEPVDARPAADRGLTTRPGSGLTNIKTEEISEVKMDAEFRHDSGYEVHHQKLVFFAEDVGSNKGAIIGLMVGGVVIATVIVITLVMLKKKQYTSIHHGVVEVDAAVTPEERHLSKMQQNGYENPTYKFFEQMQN

Series [5] has as its target T1, Amyloid-beta precursor protein. The series is described as follows: Inhibition of Amyloid beta (1 to 40) (unknown origin) aggregation assessed as amount of fibrils formation after 2 hrs by thioflavin T based spectrofluorimetric method. Put shortly:
as §1

The target in series [6] is Microtubule-associated protein tau (Homo sapiens) (UniProt P10636). Briefly: Inhibition of wild type human recombinant tau 2N4R aggregation assessed as reduction of formation rate and number of aggregates at 1 uM after 48 hrs using Congo Red staining. The essentials:
(§2)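 Recombinant human tau 2N4R, expressed in E. coli BL21(DE3), used at 8 μM with 300 μg/mL heparin in 35 mM MES pH 7.4, 1 mM DTT at 37°C, alone or with compound at 1 μM (final). Aliquots taken at 2 and 5 days, stained with Congo Red and examined under polarized light; also negatively stained with uranyl acetate for EM at 30,000 magnification.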

Series [7] has the same target. Briefly: Inhibition of wild type human recombinant tau 2N4R aggregation assessed as reduction of formation rate and number of aggregates at 1 uM after 5 days using Congo Red staining. Put shortly:
as §2

For a further series, the system named is Brain. The series is described as follows: Synaptic plasticity activity in hippocampal brain slices of C57BL/6 mouse assessed as protection against amyloid beta (1 to 42)-induced long-term potentiation inhibition after 20 mins. The format is functional. On the set-up: scale not given: the % may be the effect or the level left. Put shortly: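 Hippocampal slices (400 μm) from 30-day-old male C57BL/6 mice, recovered at 32°C in ACSF. Oligomerized Aβ42 (final 200 nM) was mixed with compound (final 2 μM), pre-incubated 30 min, then perfused 20 min before HFS. Schaffer collateral stimulation; CA1 fEPSP peak amplitude recorded 60 min post-HFS. LTP taken as mean over 55–60 min as % of baseline. Mean ± SEM, unpaired t-test.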

The target in series [8] is T1, Amyloid-beta precursor protein. The series is described as follows: Inhibition of Amyloid beta (1 to 42) (unknown origin) aggregation assessed as amount of fibrils formation after 5 days by thioflavin T based spectrofluorimetric method.

Active and inactive are the calls of the source. No cut-off for these calls is given here.

One may read the inhibition as the share of the control response that was lost under treatment. A word on the IC50: it is the concentration that inhibits the measured activity by half.

Microtubule-associated protein tau (Homo sapiens), sequence (P10636 whole entry): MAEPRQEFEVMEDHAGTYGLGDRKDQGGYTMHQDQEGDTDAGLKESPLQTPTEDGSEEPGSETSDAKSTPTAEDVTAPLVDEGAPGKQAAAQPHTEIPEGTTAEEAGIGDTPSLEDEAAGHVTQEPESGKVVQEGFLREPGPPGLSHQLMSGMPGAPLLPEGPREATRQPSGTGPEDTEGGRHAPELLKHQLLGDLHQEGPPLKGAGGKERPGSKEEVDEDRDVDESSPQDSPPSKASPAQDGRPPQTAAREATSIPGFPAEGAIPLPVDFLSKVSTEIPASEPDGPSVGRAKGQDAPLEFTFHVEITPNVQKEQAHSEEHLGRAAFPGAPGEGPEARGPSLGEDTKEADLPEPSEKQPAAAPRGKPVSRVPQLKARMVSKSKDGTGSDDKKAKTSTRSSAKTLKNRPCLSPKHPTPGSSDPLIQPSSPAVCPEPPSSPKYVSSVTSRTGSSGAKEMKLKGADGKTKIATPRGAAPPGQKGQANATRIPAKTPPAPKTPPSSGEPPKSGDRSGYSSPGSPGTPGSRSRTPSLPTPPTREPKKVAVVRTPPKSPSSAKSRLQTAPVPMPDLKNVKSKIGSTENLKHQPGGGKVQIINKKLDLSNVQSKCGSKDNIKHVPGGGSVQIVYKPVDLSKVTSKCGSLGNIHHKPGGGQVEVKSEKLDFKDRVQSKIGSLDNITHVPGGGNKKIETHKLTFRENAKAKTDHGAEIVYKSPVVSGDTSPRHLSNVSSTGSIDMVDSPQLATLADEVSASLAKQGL

On to `CCN1/C(=C/C=C/c2sc3ccccc3[n+]2CC)Sc2ccc(OCc3no[n+]([O-])c3C(N)=O)cc21.[I-]`, for which the figures for the Activity result in [1], in [2] and in series [3] were “Dose-dependent effect”, “Non-toxic” and “Non-toxic”, respectively. In addition, in [4], the inhibition worked out at 26%.
Regarding `CCN1/C(=C/C=C/c2sc3ccccc3[n+]2CC)Sc2ccc(Oc3no[n+]([O-])c3S(=O)(=O)c3ccccc3)cc21.[I-]`, the Activity entry in series [1] is “Dose-dependent effect”; in [2], “Non-toxic”; in series [3], “Non-toxic”. Moreover, in series [5], the IC50 was 21 µM. Also, the inhibition entry in series [6] and in series [7] was “Active” in each case.
With `CCN1/C(=C/C=C/c2sc3ccc(OCc4no[n+]([O-])c4C(N)=O)cc3[n+]2CC)Sc2ccc(OCc3no[n+]([O-])c3C(N)=O)cc21.O=S(=O)([O-])C(F)(F)F`, the Activity result in series [1] is “Dose-dependent effect”; in series [2] it was “Non-toxic”; in [3], “Non-toxic”. Moreover, the inhibition in series [4] was found to be 17%.
Take `CCN1/C(=C/C=C/c2sc3ccccc3[n+]2CC)Sc2ccc(Oc3no[n+]([O-])c3-c3ccccc3)cc21.[I-]`: the Activity result in series [1] is “Dose-dependent effect”; in [2], “Non-toxic”; in series [3], “Non-toxic”; in the series with Brain, 90.8%. Also, the IC50 turned out to be 1.8 µM in series [5] and 1.6 µM in [8]. Further, the inhibition entry in series [6] and in series [7] was “Active” in each case.
In the case of `CCN1/C(=C/C=C/c2sc3ccccc3[n+]2CC)Sc2ccccc21.[I-]`, the Activity result in [2] is “Non-toxic”; in series [3] it was “Non-toxic”; in the series with Brain, 34.7%. Moreover, the results for the IC50 in series [5] and in series [8] were 3.1 µM and 3.3 µM, respectively.
Consider `CCN1/C(=C/C=C/c2sc3ccc(OCCCO[N+](=O)[O-])cc3[n+]2CC)Sc2ccc(OCCCO[N+](=O)[O-])cc21.O=S(=O)([O-])C(F)(F)F`, for which the Activity entry in series [1] was “Dose-dependent effect”; in series [2], “Non-toxic”; in [3], “Non-toxic”. Besides, the inhibition in series [4] worked out at 26%. Besides, the inhibition result in series [6] and in series [7] was “Active” each time.
Take `CCCOc1ccc2c(c1)N(CC)/C(=C/C=C/c1sc3ccccc3[n+]1CC)S2.[I-]`: the Activity result in series [1] is “Dose-dependent effect”; in series [2], “Non-toxic”; in [3], “Non-toxic”. The values for the IC50 in series [5] and in series [8] were 7 µM and 0.8 µM, respectively.
As to `CCCOc1ccc2c(c1)N(CC)/C(=C/C=C/c1sc3ccc(OCCC)cc3[n+]1CC)S2.[I-]`, the results for the Activity result in [1], in [2] and in series [3] were “Dose-dependent effect”, “Non-toxic” and “Non-toxic”, respectively. For the same compound, the inhibition result in [5] is “inactive”.
As to `CCN1/C(=C/C=C/c2sc3ccccc3[n+]2CC)Sc2ccc(OCCCO[N+](=O)[O-])cc21.[I-]`, the Activity entry in [1] was “Dose-dependent effect”; in series [2], “Non-toxic”; in series [3], “Non-toxic”; in the series on Brain, 69.3%. The IC50 in series [5] was 8.1 µM; in series [8] it was 7.7 µM. Also, the inhibition entry in series [6] and in series [7] was “Active” in each case.
`CN(C)c1ccc2nc3ccc(=[N+](C)C)cc-3sc2c1`: the IC50 in series [5] is 4.5 µM.
